Measurements reported in ChEMBL document CHEMBL1157319, “Altenuene derivatives from an unidentified freshwater fungus in the family Tubeufiaceae” (2006).
Activity calls are given as the source filed them. No cut-off for these calls is given here.

Key:
Fusarium verticillioides = assay: Antifungal activity against Fusarium verticillioides NRRL 25457 at 200 ug/disk by disk diffusion method; format: functional, organism-based
Bacillus subtilis = assay: Antibacterial activity against Bacillus subtilis ATCC 6051 at 100 ug/disk by disk diffusion method; format: functional; conditions: for zone of inhibition at 100 µg/disc: read-out: IZ
Outline: (§1)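 Paper disks each loaded with 100 µg of test material; gentamicin sulfate at 25 µg/disk served as the positive standard. Read-out was the diameter of the inhibition zone in mm. The same panel also included Escherichia coli ATCC 25922.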

Staphylococcus aureus = assay: Antibacterial activity against Staphylococcus aureus ATCC 29213 at 100 ug/disk by disk diffusion method; format: functional; conditions: for zone of inhibition at 100 µg/disc: read-out: IZ; outline: as §1
Aspergillus flavus = assay: Antifungal activity against Aspergillus flavus NRRL 6541 at 200 ug/disk by disk diffusion method; format: functional, organism-based
Candida albicans = assay: Antifungal activity against Candida albicans ATCC 14053 at 200 ug/disk by disk diffusion method; format: functional, organism-based

Compound | Activity (Fusarium verticillioides) | zone of inhibition at 100 µg/disc (Bacillus subtilis) | zone of inhibition at 100 µg/disc (Staphylococcus aureus) | Activity (Aspergillus flavus) | Activity (Candida albicans) | Activity (Bacillus subtilis) | Activity (Staphylococcus aureus)
COc1cc(O)c2c(c1)C1=CC(=O)[C@@H](O)C[C@]1(C)OC2=O [DEHYDROALTENUENE B] | inactive | 20 mm | 14 mm | inactive | inactive | – | –
COc1cc(O)c2c(c1)C1=CC(=O)[C@H](O)C[C@]1(C)OC2=O [DEHYDROALTENUENE A] | inactive | 13 mm | – | inactive | inactive | – | –
COc1cc(O)c2c(c1)[C@H]1C[C@H](O)[C@@H](O)C[C@]1(C)OC2=O | inactive | – | – | inactive | inactive | inactive | inactive
COc1cc(O)c2c(c1)C1=C[C@H](O)[C@@H](O)C[C@]1(C)OC2=O [ALTENUENE] | – | 20 mm | 18 mm | – | – | – | –
COc1cc(O)c2c(c1)C1=C[C@@H](O)[C@H](O)C[C@]1(C)OC2=O [ISOALTENUENE] | – | 30 mm | – | – | – | – | –
COc1cc(O)c2c(c1)[C@H]1C[C@@H](O)[C@@H](O)C[C@]1(C)OC2=O [DIHYDROALTENUENE A] | inactive | 50 mm | 14 mm | inactive | inactive | – | –
COc1cc(O)c2c(c1)C1=C[C@@H](O)[C@@H](O)C[C@]1(C)OC2=O | – | – | – | – | – | inactive | –
